What all share (format): functional
In assay [1] the test system is Mycobacterium tuberculosis. The assay can be described thus: Antimicrobial activity against wild type Mycobacterium tuberculosis 8C6 after 4 weeks by 7H agar proportion method. The method in brief: (§1)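 EMB MIC by 7H10 agar proportion for clones selected from M. tuberculosis strain 210. About 10^9 cells from liquid culture (OD600 ~1.5, resuspended in 7H9) were plated on 7H10 with EMB at 8, 16 or 32 µg/ml final, incubated 37°C for 4 weeks. Colonies were subcultured in EMB-free 7H9 before testing, and embCAB was genotyped.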

Assay [2] deals with Mycobacterium tuberculosis. The assay can be described thus: Antimicrobial activity against wild type Mycobacterium tuberculosis NJT210CGG-CAG after 4 weeks. Particulars: 672 h. The method in brief:
(§2)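 Isogenic embB mutants made by allelic exchange in strain 210. PCR-built fragments carried the codon of interest; double-crossover colonies were screened by molecular beacon assay and confirmed by direct embB sequencing. MICs of EMB, INH and RIF were determined by radiometric Bactec 460TB and 7H10 agar proportion, alongside parent 210.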

In assay [3] the test system is Mycobacterium tuberculosis. The assay can be described thus: Antimicrobial activity against wild type Mycobacterium tuberculosis 210 after 4 weeks by 7H agar proportion method. The method in brief:
(§3)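 Parental M. tuberculosis strain 210 with no EMB exposure. EMB MIC determined in parallel by 7H10 agar proportion and radiometric Bactec 460TB.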

For assay [4], the system named is Mycobacterium tuberculosis. Description: Antimicrobial activity against wild type Mycobacterium tuberculosis 16C10 after 4 weeks by Bactec 460TB method. Particulars: 16C10, 672 h. The method in brief:
(§4)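 EMB MIC by radiometric Bactec 460TB liquid method for clones from strain 210. The clones were selected on 7H10 containing 8, 16 or 32 µg/ml EMB final (~10^9 cells plated, 37°C, 4 weeks), then subcultured in 7H9 without EMB before MIC testing. embCAB was genotyped.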

For assay [5], the system named is Mycobacterium tuberculosis. Description: Antimicrobial activity against wild type Mycobacterium tuberculosis 16C12 assessed as inhibition of growth after 4 weeks by Bactec 460TB method. The following applies: 16C12, 672 h. The essentials: as §4
The test system of assay [6] is Mycobacterium tuberculosis. The assay can be described thus: Antimicrobial activity against wild type Mycobacterium tuberculosis 210 after 4 weeks. The following applies: Mycobacterium tuberculosis, 210, 672 h. The method in brief:
as §2

Assay [7] relates to Mycobacterium tuberculosis. Description: Antimicrobial activity against wild type Mycobacterium tuberculosis 16C10 after 4 weeks by 7H agar proportion method. The method in brief: as §1
In assay [8] the test system is Mycobacterium tuberculosis. The assay can be described thus: Antimicrobial activity against wild type Mycobacterium tuberculosis 8C3 after 4 weeks by Bactec 460TB method. Particulars: 8C3, 672 h.
Assay [9] deals with Mycobacterium tuberculosis. Description: Antimicrobial activity against wild type Mycobacterium tuberculosis 210 after 4 weeks by Bactec 460TB method. The following applies: Mycobacterium tuberculosis, 210, 672 h. The essentials:
as §3

Assay [10] has as its system Mycobacterium tuberculosis. Description: Antimicrobial activity against wild type Mycobacterium tuberculosis 8C2 after 4 weeks by Bactec 460TB method. Particulars: 8C2, 672 h. The method in brief: as §4
In assay [11] the test system is Mycobacterium tuberculosis. The assay can be described thus: Antimicrobial activity against wild type Mycobacterium tuberculosis 8C1 after 4 weeks by Bactec 460TB method. Particulars: 8C1, 672 h. The essentials:
as §4

In assay [12] the test system is Mycobacterium tuberculosis. The assay can be described thus: Antimicrobial activity against wild type Mycobacterium tuberculosis 8C1 after 4 weeks by 7H agar proportion method. The essentials:
as §1

In assay [13] the test system is Mycobacterium tuberculosis. The assay can be described thus: Antimicrobial activity against wild type Mycobacterium tuberculosis 8C2 after 4 weeks by 7H agar proportion method. The method in brief:
as §1

Assay [14] relates to Mycobacterium tuberculosis. Description: Antimicrobial activity against wild type Mycobacterium tuberculosis 16C12 after 4 weeks by 7H agar proportion method. The method in brief: as §1
Assay [15] relates to Mycobacterium tuberculosis. The assay can be described thus: Antimicrobial activity against wild type Mycobacterium tuberculosis 8C6 after 4 weeks by Bactec 460TB method. Particulars: 8C6, 672 h.

This is an account of results in ChEMBL document CHEMBL1212742 (2010).

Converted amounts (≈) assume the structure as drawn.

The term MIC denotes the lowest concentration found to suppress growth. As to `CC[C@@H](CO)NCCN[C@@H](CC)CO` [ETHAMBUTOL], the MIC turned out to be 4 µg/mL (≈ 19.6 µM) in [1]; 2 µg/mL (≈ 9.79 µM) in assay [2]; 2 µg/mL (≈ 9.79 µM) in [3]; 2 µg/mL (≈ 9.79 µM) in assay [4]; 3 µg/mL (≈ 14.7 µM) in assay [5]; 2 µg/mL (≈ 9.79 µM) in assay [6]. For the same compound, the MIC is 6 µg/mL (≈ 29.4 µM) in assay [7]; 4 µg/mL (≈ 19.6 µM) in assay [8]; 2 µg/mL (≈ 9.79 µM) in assay [9]; 4 µg/mL (≈ 19.6 µM) in [10]; 2 µg/mL (≈ 9.79 µM) in assay [11]; 6 µg/mL (≈ 29.4 µM) in assay [12]. The MIC came to 8 µg/mL (≈ 39.2 µM) in assay [13], 8 µg/mL (≈ 39.2 µM) in assay [14] and 2 µg/mL (≈ 9.79 µM) in assay [15].
As to `CO[C@H]1/C=C/O[C@@]2(C)Oc3c(C)c(O)c4c(O)c(c(/C=N/N5CCN(C)CC5)c(O)c4c3C2=O)NC(=O)/C(C)=C\C=C\[C@H](C)[C@H](O)[C@@H](C)[C@@H](O)[C@@H](C)[C@H](OC(C)=O)[C@@H]1C` [RIFAMPIN], the MIC in assay [2] and in assay [6] was 0.05 µg/mL (≈ 0.0608 µM) each time.
Consider `NNC(=O)c1ccncc1` [ISONIAZID], for which the MIC in assay [2] and in [6] was 0.05 µg/mL (≈ 0.365 µM) each time.
